Data set [1] deals with Human betaherpesvirus 5. The data set can be described thus: Antiviral activity against Human cytomegalovirus Davis infected in HEL cells assessed as inhibition of virus plaque formation. Type of data set: functional, cell-based. The settings on record: Human betaherpesvirus 5, Davis.
Data set [2] is described as follows: Cytotoxicity against HEL cells assessed as growth inhibition after 3 days by coulter counter method. Particulars: human; for CC50: hel, 72 h; for CC50 at 72 h: HEL cells. Type of data set: toxicity, cell-based. Put shortly:
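HEL cells were seeded at 5×10^3 cells/well and allowed to grow for 24 h. Medium with varying compound concentrations was then added, and cells were incubated for 3 days at 37 °C before counting with a Coulter counter.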

For data set [3], the system named is Human alphaherpesvirus 1. The data set can be described thus: Antiviral activity against thymidine kinase-deficient acyclovir-resistant Herpes simplex virus 1 KOS infected in HEL cells assessed as inhibition of virus plaque formation. Type of data set: functional, cell-based. The settings on record: Human alphaherpesvirus 1, KOS.
The test system of data set [4] is Human alphaherpesvirus 3. The data set can be described thus: Antiviral activity against thymidine kinase deficient Varicella-Zoster virus 07-1 infected in HEL cells assessed as inhibition of virus plaque formation. Type of data set: functional, cell-based. Particulars: Human alphaherpesvirus 3, 07-1, HEL. The essentials:
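Confluent HEL fibroblast monolayers were infected with 20 PFU of TK⁻ VZV strain 07-1 and incubated with varying compound concentrations. Plaques were recorded once plaque formation reached completion in untreated infected controls.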

In data set [5] the test system is Human alphaherpesvirus 2. Description: Antiviral activity against Herpes simplex virus 2 G infected in HEL cells assessed as inhibition of virus plaque formation. Type of data set: functional, cell-based. Particulars: Human alphaherpesvirus 2, strain G.
For data set [6], the system named is Human alphaherpesvirus 1. Description: Antiviral activity against Herpes simplex virus 1 KOS infected in HEL cells assessed as inhibition of virus plaque formation. Type of data set: functional, cell-based. The settings on record: Human alphaherpesvirus 1, KOS.
Data set [7] is described as follows: Cytotoxicity against HEL cells assessed as alteration of cell morphology after 3 days by microscopic method. Particulars: human. Type of data set: toxicity, cell-based. The essentials: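 HEL cultures were exposed to compound at varying concentrations. Cytotoxicity was recorded as the minimum cytotoxic concentration, the lowest concentration giving a microscopically detectable alteration of cell morphology.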

The subject of data set [8] is Human betaherpesvirus 5. The data set can be described thus: Antiviral activity against Human cytomegalovirus AD169 infected in HEL cells assessed as inhibition of virus plaque formation. Type of data set: functional, cell-based. The settings on record: Human betaherpesvirus 5, AD169, HEL.
Data set [9] deals with Human alphaherpesvirus 3. The data set can be described thus: Antiviral activity against thymidine Kinase expressing Varicella-Zoster virus OKA infected in HEL cells assessed as inhibition of virus plaque formation. Type of data set: functional, cell-based. Particulars: Human alphaherpesvirus 3, OKA. Put shortly: (§1)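 Confluent HEL cell monolayers were infected with 20 PFU of VZV and incubated with varying compound concentrations. Plaques were scored once plaque formation was complete in untreated infected controls.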

Data set [10] deals with Human alphaherpesvirus 3. Description: Antiviral activity against thymidine kinase deficient Varicella-Zoster virus YS-R infected in HEL cells assessed as inhibition of virus plaque formation. The settings on record: Human alphaherpesvirus 3, YS-R. Type of data set: functional, cell-based. The essentials:
as §1

This note sets out measurements from ChEMBL document CHEMBL3877247, “Identification of an indol-based derivative as potent and selective varicella zoster virus (VZV) inhibitor” (Eur J Med Chem, 2016).

pEC50: −log10 of the molar value.

In the case of `Cn1cc(CCNCCc2ccc(-c3ccccc3)cc2)c2ccccc21`, the pEC50 (in general, −log10 of the EC50, conventionally taken in molar units) in data set [1] was less than 5.40; in [3] it was less than 4.00; in data set [4], less than 5.40; in [5], less than 4.00; in data set [6] it was less than 4.00; in data set [8], less than 5.40. The CC50 (usually the concentration that lowers cell viability or growth by half) in data set [2] was 20 µM. The MCC at 72 h in data set [7] was greater than 4 µM.

Consider `CCCn1cc(C(=O)c2ccc(Cl)cc2)c2ccccc21`, for which the negative logarithm of the EC50 (pEC50) in data set [9], in data set [1], in data set [3], in [4], in data set [5] and in [6] was less than 4.00 each time. Also, the CC50 in [2] was greater than 100 µM. The MCC at 72 h in data set [7] is greater than 100 µM.

Regarding `CC(=O)N(CCc1ccc(-c2ccccc2)cc1)CCc1cn(C)c2ccccc12`, the pEC50 was 5.44 to 5.60 in data set [9]; less than 5.40 in [1]; less than 4.00 in data set [3]; 5.51 to 5.77 in data set [4]; less than 4.00 in [5]; 5.68 in data set [10]. Moreover, in data set [6], the pEC50 is less than 4.00. The CC50 in data set [2] was in the range of 31 to 39 µM. For the same compound, the MCC at 72 h in data set [7] is 20 to 35 µM.

For `CCCn1cc(CNCCc2ccc(-c3ccccc3)cc2)c2ccccc21`, the pEC50 in [9] was less than 6.10; in [1] it was less than 6.80; in [3], less than 4.00; in data set [4], less than 6.10; in [5], less than 4.00; in data set [6], less than 4.00. In data set [2], the CC50 was 1.7 µM. The MCC at 72 h in data set [7] was 4 µM.

Turning to `COc1ccc(CNCCc2cn(C)c3ccccc23)cc1`, the pEC50 in data set [9], in [1], in data set [3], in data set [4], in data set [5] and in data set [6] was less than 4.70 throughout. Moreover, in data set [8], the pEC50 was less than 4.70. Also, the CC50 in data set [2] amounted to 28 µM. Besides, the MCC at 72 h in data set [7] came out at 100 µM.

As for `CC(=O)N(CCc1cn(C)c2ccccc12)Cc1ccc(-c2ccccc2)cc1`, the pEC50 in data set [9] and in [4] was less than 4.70 each time. Further, the MCC at 72 h in data set [7] amounted to 100 µM.

On to `CC(=O)N(CCc1cn(C)c2ccccc12)c1ccc2ccccc2c1`, for which the pEC50 in data set [9] and in [4] was less than 5.40 throughout. Also, in data set [7], the MCC at 72 h came to 20 µM.

As for `Cn1cc(CCN(CCc2ccc(-c3ccccc3)cc2)C(=O)c2ccccc2)c2ccccc21`, the pEC50 in [9] and in data set [4] was 4.70 in each case. Further, the MCC at 72 h in data set [7] is greater than 100 µM.

`Cn1cc(CCN(CCc2ccc(-c3ccccc3)cc2)C(=O)C2CCCCC2)c2ccccc21`: the pEC50 in data set [9] and in data set [4] was less than 5.40 throughout. For the same compound, the MCC at 72 h in [7] was determined as 20 µM.

Turning to `CCCn1cc(CNCCc2ccc(-c3ccccc3)cc2)c2cc(CNc3ccc(Cl)cc3)ccc21`, the pEC50 in [9], in data set [1], in data set [3], in data set [4], in [5] and in [6] was less than 5.40 throughout. In addition, in data set [2], the CC50 came out at 9.7 µM. Further, the MCC at 72 h in data set [7] came out at 20 µM.

Turning to `Cn1cc(CCN(CCc2ccc(-c3ccccc3)cc2)C(=O)CCN2CCOCC2)c2ccccc21`, the negative-log EC50 (pEC50) in [9] and in [4] was less than 5.40 in each case. Moreover, the MCC at 72 h in data set [7] is 20 µM.

As to `c1ccc(-c2ccc(Cn3cc(CN4CCCCC4)c4ccccc43)cc2)cc1`, the pEC50 in [9] is less than 5.40; in [1] it was less than 5.40; in data set [3], less than 4.70; in [4], less than 5.40; in [5], less than 4.70; in data set [6] it was less than 4.70. In addition, the CC50 in data set [2] came to 6.9 µM. Besides, the MCC at 72 h in data set [7] was 20 µM.

For `Nc1ccn(C[C@@H](CO)OCP(=O)(O)O)c(=O)n1` [CIDOFOVIR], the negative logarithm of the EC50 (pEC50) in data set [5] was 6.15; in [6] it was 6.40. Also, the MCC at 72 h in [7] was greater than 250 µM.

`CCCn1cc(CN2CCCCC2)c2ccccc21`: the negative-log EC50 (pEC50) was less than 4.00 in data set [9]; less than 5.40 in data set [1]; less than 4.00 in data set [3]; less than 4.00 in [4]; less than 4.00 in [5]; less than 4.00 in data set [6]. For the same compound, the pEC50 in data set [8] was less than 5.40. In data set [2], the CC50 was greater than 100 µM. Further, the MCC at 72 h in [7] is greater than 100 µM.

`CCCn1cc(CN2CCCCC2)c2cc(NC(=O)c3ccccc3)ccc21`: the pEC50 is less than 4.70 in [9]; less than 4.70 in data set [1]; less than 4.00 in data set [3]; less than 4.70 in [4]; less than 4.00 in data set [5]; less than 4.00 in data set [6]. For the same compound, in data set [2], the CC50 is 31 µM. Also, in data set [7], the MCC at 72 h amounted to 100 µM.

As for `CC(=O)N(CCc1cn(C)c2ccccc12)Cc1cccc2ccccc12`, the pEC50 in data set [9] and in data set [4] was less than 4.70 throughout. Also, in data set [7], the MCC at 72 h was 100 µM.

`Nc1nc(O)c2ncn(COC(CO)CO)c2n1` [GANCICLOVIR]: the MCC at 72 h in data set [7] was greater than 100 µM.

Turning to `Cn1cc(CCNc2ccc3ccccc3c2)c2ccccc21`, the pEC50 in data set [9] is less than 4.00; in [1] it was 4.00; in data set [3] it was less than 4.00; in [4] it was less than 4.00; in data set [5], less than 4.00; in data set [6], less than 4.00. Moreover, the pEC50 in data set [8] was 4.12. For the same compound, the CC50 in [2] came to 41 µM. Also, in [7], the MCC at 72 h was greater than 100 µM.

`Cn1cc(CCN(CCc2ccc(-c3ccccc3)cc2)C(=O)OC(C)(C)C)c2ccccc21`: the pEC50 in data set [9] and in data set [4] was less than 5.40 throughout. For the same compound, the MCC at 72 h in data set [7] was 20 µM.

Take `O=c1[nH]c(=O)n([C@H]2C[C@H](O)[C@@H](CO)O2)cc1/C=C/Br` [BRIVUDINE]: the pEC50 is 7.46 to 7.72 in data set [9], 3.84 to 4.48 in data set [4] and 4.02 in data set [5]. Moreover, the CC50 at 72 h in [2] fell in the range of 160 to 300 µM. In data set [7], the MCC at 72 h lay within 250 to 300 µM.

Consider `Cn1cc(CCNCc2ccc(Cl)cc2)c2ccccc21`, for which the pEC50 in data set [9] is less than 5.40; in data set [1] it was less than 4.70; in data set [3], less than 4.70; in data set [4] it was less than 5.40; in data set [5] it was less than 4.70; in [6], less than 4.70. The pEC50 in data set [8] is less than 4.70. Moreover, the half-maximal cytotoxic concentration (CC50) in [2] is 22 µM. The MCC at 72 h in data set [7] worked out at 20 µM.

In the case of `Nc1nc2c(ncn2COCCO)c(=O)[nH]1` [ACYCLOVIR], the CC50 at 72 h in [2] lay within 191 to 224 µM. The MCC at 72 h in [7] was 250 to 440 µM.

`CCCn1cc(CN2CCCCC2)c2cc(CNc3ccc(Cl)cc3)ccc21`: the pEC50 in data set [9] was less than 5.40; in data set [1] it was less than 5.40; in data set [3], less than 4.70; in [4] it was less than 5.40; in data set [5] it was less than 4.70; in data set [6], less than 4.70. The CC50 in data set [2] amounted to 15 µM. Further, the MCC at 72 h in data set [7] is 20 µM.

On to `CC(=O)N(CCc1cn(C)c2ccccc12)Cc1ccc(Oc2ccccc2)cc1`, for which the pEC50 in data set [9] and in data set [4] was less than 5.40 each time. Further, the MCC at 72 h in data set [7] came out at 20 µM.

For the compound `COC(=O)c1ccc(CNCCc2cn(Cc3ccc(-c4ccccc4)cc3)c3ccccc23)cc1`, the pEC50 in data set [1] was less than 5.40; in data set [3], less than 4.00; in data set [4], less than 5.40; in data set [5], less than 4.00; in data set [10], less than 5.40; in data set [6], less than 4.00. Moreover, the pEC50 in [8] is less than 5.40. In addition, the CC50 in data set [2] was 7.3 µM. The MCC at 72 h in data set [7] came to 20 µM.

Consider `CC(=O)N(CCc1cn(C)c2ccccc12)Cc1ccc2ccccc2c1`, for which the pEC50 in [9] and in [4] was less than 5.40 throughout. Moreover, the MCC at 72 h in data set [7] came to 20 µM.

Turning to `CC(=O)N(CCc1cn(C)c2ccccc12)c1cccc2ccccc12`, the pEC50 in data set [9] and in data set [4] was less than 4.70 each time. Moreover, in [7], the MCC at 72 h was found to be 100 µM.
